Laboratory results from ChEMBL document CHEMBL5058577, “EUbOPEN Chemogenomics Library 2 (Multiplex)” (2022).

System: U2OS
Assay: Multiplex assay against U2OS
Assay type: toxicity, cell-based
Settings: human
Summary of the method: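 Live cells carried four stains from seeding: Hoechst33342, BioTracker Green Microtubule Cytoskeleton Dye, MitoTracker Red and Annexin V Alexa Fluor 680. They were imaged on a CQ1 microscope at 37°C and 5% CO2 after compound addition. Using CellPathfinder machine-learning gating, cells were split into Hoechst high-intensity objects or normal cells, normal cells into healthy, pyknosed or fragmented nuclei, and pyknosed cells into mitotic or apoptotic; tubulin, mitochondrial-mass and membrane-permeability phenotypes are per cents of healthy-nucleus cells.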

[1] = 12 h, 1 µM, compound concentration 1 uM, replicate 1
[2] = 12 h, 1 µM, compound concentration 1 uM, replicate 2
[3] = 12 h, 10 µM, compound concentration 10 uM, replicate 1
[4] = 12 h, 10 µM, compound concentration 10 uM, replicate 2
[5] = 24 h, 1 µM, compound concentration 1 uM, replicate 1
[6] = 24 h, 1 µM, compound concentration 1 uM, replicate 2
[7] = 24 h, 10 µM, compound concentration 10 uM, replicate 1
[8] = 24 h, 10 µM, compound concentration 10 uM, replicate 2
[9] = 48 h, 1 µM, compound concentration 1 uM, replicate 1
[10] = 48 h, 1 µM, compound concentration 1 uM, replicate 2
[11] = 48 h, 10 µM, compound concentration 10 uM, replicate 1
[12] = 48 h, 10 µM, compound concentration 10 uM, replicate 2

COc1cc(OC2CCN(C(C)=O)CC2)ccc1C(=O)N1CCC(N2C(=O)OCc3ccccc32)CC1
Population Apoptotic (%) [1]: 50% | Population Fragmented Nuclei (%) [1]: 22% | Population Healthy Nuclei (%) [1]: 67% | Population Hoechst High Intensity Objects (%) [1]: 0% | Population Membrane Permeable-Phenotype (%) [1]: 5% | Population Mitochondria Different-Phenotype (%) [1]: 3% | Population Mitotic Cells (%) [1]: 50% | Population Normal (%) [1]: 99% | Population Pyknosed Nuclei (%) [1]: 9% | Population Tubulin-Different-Phenotype (%) [1]: 3% | Total Cell Count [1]: 233 | Population Apoptotic (%) [2]: 66% | Population Fragmented Nuclei (%) [2]: 20% | Population Healthy Nuclei (%) [2]: 69% | Population Membrane Permeable-Phenotype (%) [2]: 11% | Population Mitochondria Different-Phenotype (%) [2]: 7% | Population Mitotic Cells (%) [2]: 33% | Population Tubulin-Different-Phenotype (%) [2]: 8% | Total Cell Count [2]: 130 | Population Apoptotic (%) [3]: 72% | Population Fragmented Nuclei (%) [3]: 23% | Population Healthy Nuclei (%) [3]: 62% | Population Hoechst High Intensity Objects (%) [3]: 6% | Population Membrane Permeable-Phenotype (%) [3]: 18% | Population Mitochondria Different-Phenotype (%) [3]: 6% | Population Mitotic Cells (%) [3]: 27% | Population Normal (%) [3]: 93% | Population Pyknosed Nuclei (%) [3]: 13% | Population Tubulin-Different-Phenotype (%) [3]: 12% | Total Cell Count [3]: 228 | Population Apoptotic (%) [4]: 87% | Population Fragmented Nuclei (%) [4]: 13% | Population Healthy Nuclei (%) [4]: 77% | Population Hoechst High Intensity Objects (%) [4]: 1% | Population Membrane Permeable-Phenotype (%) [4]: 21% | Population Mitochondria Different-Phenotype (%) [4]: 10% | Population Mitotic Cells (%) [4]: 12% | Population Normal (%) [4]: 98% | Population Pyknosed Nuclei (%) [4]: 9% | Population Tubulin-Different-Phenotype (%) [4]: 13% | Total Cell Count [4]: 85 | Population Apoptotic (%) [5]: 82% | Population Fragmented Nuclei (%) [5]: 20% | Population Healthy Nuclei (%) [5]: 71% | Population Hoechst High Intensity Objects (%) [5]: 1% | Population Membrane Permeable-Phenotype (%) [5]: 3% | Population Mitochondria Different-Phenotype (%) [5]: 2% | Population Mitotic Cells (%) [5]: 17% | Population Normal (%) [5]: 98% | Population Pyknosed Nuclei (%) [5]: 8% | Population Tubulin-Different-Phenotype (%) [5]: 2% | Total Cell Count [5]: 288 | Population Apoptotic (%) [6]: 76% | Population Fragmented Nuclei (%) [6]: 22% | Population Healthy Nuclei (%) [6]: 68% | Population Membrane Permeable-Phenotype (%) [6]: 7% | Population Mitochondria Different-Phenotype (%) [6]: 5% | Population Mitotic Cells (%) [6]: 23% | Population Tubulin-Different-Phenotype (%) [6]: 3% | Total Cell Count [6]: 163 | Population Apoptotic (%) [7]: 81% | Population Fragmented Nuclei (%) [7]: 21% | Population Healthy Nuclei (%) [7]: 60% | Population Hoechst High Intensity Objects (%) [7]: 5% | Population Membrane Permeable-Phenotype (%) [7]: 9% | Population Mitochondria Different-Phenotype (%) [7]: 9% | Population Mitotic Cells (%) [7]: 18% | Population Normal (%) [7]: 94% | Population Pyknosed Nuclei (%) [7]: 18% | Population Tubulin-Different-Phenotype (%) [7]: 4% | Total Cell Count [7]: 250 | Population Apoptotic (%) [8]: 71% | Population Fragmented Nuclei (%) [8]: 12% | Population Healthy Nuclei (%) [8]: 80% | Population Hoechst High Intensity Objects (%) [8]: 2% | Population Membrane Permeable-Phenotype (%) [8]: 10% | Population Mitochondria Different-Phenotype (%) [8]: 3% | Population Mitotic Cells (%) [8]: 28% | Population Normal (%) [8]: 97% | Population Pyknosed Nuclei (%) [8]: 7% | Population Tubulin-Different-Phenotype (%) [8]: 6% | Total Cell Count [8]: 99 | Population Apoptotic (%) [9]: 80% | Population Fragmented Nuclei (%) [9]: 17% | Population Healthy Nuclei (%) [9]: 77% | Population Hoechst High Intensity Objects (%) [9]: 3% | Population Membrane Permeable-Phenotype (%) [9]: 3% | Population Mitochondria Different-Phenotype (%) [9]: 1% | Population Mitotic Cells (%) [9]: 19% | Population Normal (%) [9]: 96% | Population Pyknosed Nuclei (%) [9]: 5% | Population Tubulin-Different-Phenotype (%) [9]: 2% | Total Cell Count [9]: 388 | Population Apoptotic (%) [10]: 65% | Population Fragmented Nuclei (%) [10]: 23% | Population Healthy Nuclei (%) [10]: 66% | Population Membrane Permeable-Phenotype (%) [10]: 10% | Population Mitochondria Different-Phenotype (%) [10]: 5% | Population Mitotic Cells (%) [10]: 35% | Population Pyknosed Nuclei (%) [10]: 9% | Population Tubulin-Different-Phenotype (%) [10]: 4% | Total Cell Count [10]: 213 | Population Apoptotic (%) [11]: 81% | Population Fragmented Nuclei (%) [11]: 19% | Population Healthy Nuclei (%) [11]: 66% | Population Hoechst High Intensity Objects (%) [11]: 5% | Population Membrane Permeable-Phenotype (%) [11]: 5% | Population Mitochondria Different-Phenotype (%) [11]: 4% | Population Mitotic Cells (%) [11]: 18% | Population Normal (%) [11]: 95% | Population Pyknosed Nuclei (%) [11]: 14% | Population Tubulin-Different-Phenotype (%) [11]: 3% | Total Cell Count [11]: 320 | Population Apoptotic (%) [12]: 100% | Population Fragmented Nuclei (%) [12]: 17% | Population Healthy Nuclei (%) [12]: 78% | Population Hoechst High Intensity Objects (%) [12]: 1% | Population Membrane Permeable-Phenotype (%) [12]: 14% | Population Mitochondria Different-Phenotype (%) [12]: 6% | Population Mitotic Cells (%) [12]: 0% | Population Normal (%) [12]: 98% | Population Pyknosed Nuclei (%) [12]: 3% | Population Tubulin-Different-Phenotype (%) [12]: 8% | Total Cell Count [12]: 130
